Source: PubChem BioAssay (Sanford-Burnham Center for Chemical Genomics)
PfG6PD inh = PfG6PD enzyme inhibitors, primary screen, biochemical, fluorescence intensity, uHTS | PfGluPho enzyme, NADPH resazurin-diaphorase fluorescence | 0.78% of 350,000 active | glucose-6-phosphate dehydrogenase-6-phosphogluconolactonase (Plasmodium falciparum 3D7) | inhibition, % at 20 µM;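 active means inhibition reaching at least a set limit at 20 µM in the primary screen, cut at about 59% in these data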
Diaph act CS = compounds boosting diaphorase resazurin reduction – biochemical, uHTS, resorufin fluorescence, counter-screen for diaphorase-coupled primary assays, primary screen; Diaphorase/resazurin coupled assay, 16 min; hits give high values; 1 = vehicle wells, 0 = NADH-free wells; activation factor at 20 µM; 0.005% of 190,000 active; AID 1229, 2008;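 active means diaphorase activity raised at least twofold by the compound at 20 µM; inactive means activation factor below 2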
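Material: bacterial diaphorase enzyme (C. kluyveri); amount: enzyme 0.07 U/mL final; reagent: NADH substrate 0.114 mM plus resazurin dye 0.1 mM, final; doses: single compound dose of 20 µM, 1% DMSO final; timing: 16 min enzyme reaction, ambient temperature; measured by: fluorescence of resorufin, 544 nm excitation, 590 nm emission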
HKDC1 inh = HKDC1 hexokinase inhibitors, primary screen, biochemical, fluorescence, uHTS. Q2TB90. recombinant HKDC1, G6PDH/diaphorase resazurin coupled fluorescence. inhibition, % at 20 µM. 0.16% of 340,000 active;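 active means inhibition above about 35% when tested at 20 µM, limit read from the data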
Target sequence (Q2TB90 whole entry, looked up): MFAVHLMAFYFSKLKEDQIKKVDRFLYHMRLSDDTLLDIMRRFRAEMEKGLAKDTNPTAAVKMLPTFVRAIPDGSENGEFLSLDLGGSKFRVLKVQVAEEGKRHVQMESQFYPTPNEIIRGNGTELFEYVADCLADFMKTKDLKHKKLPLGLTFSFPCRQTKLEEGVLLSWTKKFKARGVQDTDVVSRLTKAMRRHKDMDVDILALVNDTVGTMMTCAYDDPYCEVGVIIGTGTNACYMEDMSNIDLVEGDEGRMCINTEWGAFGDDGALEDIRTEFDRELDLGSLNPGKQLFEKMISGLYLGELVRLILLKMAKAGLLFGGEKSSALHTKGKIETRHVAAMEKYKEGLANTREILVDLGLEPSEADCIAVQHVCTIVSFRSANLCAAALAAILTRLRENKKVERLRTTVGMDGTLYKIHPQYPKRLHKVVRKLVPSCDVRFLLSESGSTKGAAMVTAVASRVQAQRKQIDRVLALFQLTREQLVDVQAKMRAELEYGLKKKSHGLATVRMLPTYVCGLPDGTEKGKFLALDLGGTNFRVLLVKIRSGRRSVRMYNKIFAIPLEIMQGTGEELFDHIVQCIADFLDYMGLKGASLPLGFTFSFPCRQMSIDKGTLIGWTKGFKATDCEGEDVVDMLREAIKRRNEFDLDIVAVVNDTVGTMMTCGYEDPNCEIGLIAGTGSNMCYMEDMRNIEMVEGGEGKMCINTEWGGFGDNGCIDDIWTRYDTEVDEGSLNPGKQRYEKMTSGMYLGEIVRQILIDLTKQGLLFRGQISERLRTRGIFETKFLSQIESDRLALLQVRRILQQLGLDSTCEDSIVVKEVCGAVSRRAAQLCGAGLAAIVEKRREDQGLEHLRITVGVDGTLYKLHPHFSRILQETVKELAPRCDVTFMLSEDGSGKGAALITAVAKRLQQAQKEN
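Assay system: recombinant HKDC1 hexokinase; detection: coupled resazurin fluorescence, excitation 525 nm, emission 613 nm; benchmarks: DMSO-plus-enzyme-mix negative control, buffer-substituted positive control; compound dosing: single 20 µM dose; schedule: 90 min at room temperature in dark; also added: glucose plus 1 mM ATP as hexokinase substrates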
Diaphorase inh = diaphorase inhibitors and chemical oxidizers, primary screen, counter-screen for diaphorase-coupled primary assays, biochemical, uHTS, resorufin fluorescence. diaphorase resazurin-to-resorufin fluorescence, NADH, 16 min; bacterial (C. kluyveri) enzyme, not human. 0.69% of 190,000 active. inhibition, % at 20 µM;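 active means primary screen inhibition at 20 µM above a set limit, cut at about 50% in these data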
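Test system: bacterial diaphorase enzyme (C. kluyveri); Quantity: 0.14 U/mL diaphorase, enzyme working solution; Times: reaction incubation of 16 min at room temperature; Measured by: fluorescence of resorufin formed from resazurin, Ex 544/Em 590 nm; Benchmarks: positive control minus NADH, DMSO neutral control.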
G6PDH CS = L. mesenteroides G6PDH inhibitors, counter-screen for G6PDH-coupled screening assays, biochemical, Leuconostoc mesenteroides enzyme; inhibition, % at 5 µM; Purified L. mesenteroides G6PDH, diaphorase/resazurin coupled fluorescence, 45 min; AID 1020, 2008; 0.12% of 200,000 active; glucose-6-phosphate dehydrogenase [Leuconostoc mesenteroides]; in the data active means inhibition above about 50%
HKDC1 act conf = HKDC1 hexokinase activators, confirmation, biochemical, single concentration | shares compounds with HKDC1 inh | recombinant HKDC1, G6PDH/diaphorase resazurin fluorescence; hits give low values | inhibition, % at 20 µM | 14% of 740 active | AID 504708, 2011;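 active means inhibition at or below a set negative limit, negative inhibition meaning the enzyme was activated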
PfG6PD confirm = PfG6PD inhibitors, hit retest, confirmation, biochemical, fluorescence intensity, single concentration | shares compounds with PfG6PD inh | recombinant PfGluPho, NADPH-diaphorase-resazurin fluorescence | 34% of 2,400 active | inhibition, % at 20 µM;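 active means inhibition of at least 50% at 20 µM in any single replicate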
Diaph ctr 10uM = diaphorase inhibitors and chemical oxidizers, confirmation, counter-screen for P. falciparum G6PD inhibitor project, biochemical, fluorescence intensity, 10 µM NADPH. inhibition, % at 20 µM. 39% of 820 active. diaphorase-coupled resazurin reduction, NADPH 10 uM. shares compounds with PfG6PD inh;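 active means average inhibition reaching 50% or more with the compound at 20 µM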;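 further: resorufin red fluorescence formed as diaphorase reduces resazurin using NADPH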
Diaph ctr 30uM = diaphorase inhibitors and chemical oxidizers, confirmation, counter-screen for P. falciparum G6PD inhibitor project, biochemical, fluorescence intensity, 30 µM NADPH. shares compounds with PfG6PD inh. Diaphorase/resazurin coupled assay, resorufin fluorescence. inhibition, % at 20 µM. 29% of 820 active. AID 504863, 2011;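 active means inhibition averaging 50% or more, tested at 20 µM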
Numbers stand for hits; . = inactive; / = not tested or not shown. This is a sample that favours compounds with a hit; in the whole collection about 1.3% have one here.

SMILES	PfG6PD inh	Diaph act CS	HKDC1 inh	Diaphorase inh	G6PDH CS	HKDC1 act conf	PfG6PD confirm	others
CC(NS(=O)(=O)OCC(Cl)(Cl)Cl)c1ccccc1 (centres undefined)	.	/	.	/	/	/	/
Nc1ccc(C2(c3ccc(N)cc3)c3ccccc3-c3ccccc32)cc1	.	.	.	.	.	/	/
Cc1cc(/C=C2\C(=O)NC(=O)N(c3ccc(Cl)cc3)C2=O)c(C)n1-c1sc2c(c1C#N)CCCC2	.	.	69	.	.	.	/
Cc1ccc2c(C)c3ccc4ccccc4c3c[n+]2c1	.	/	.	/	/	-65	/
O=C(O)CC1OCC=C2CN3CCC45c6ccccc6NC4C1C2CC35 (centres undefined)	.	/	.	/	/	/	/
CNC(=O)Oc1cccc(-c2cn3cc(Cl)ccc3n2)c1	61	.	.	.	.	/	.
Cn1c(=O)c2c(nc(N/N=C/c3c(O)n(C4CCCCC4)c(=S)[nH]c3=O)n2C)n(C)c1=O	.	/	.	/	/	-49	/
O=c1c2ccccc2[se]n1-c1ccccc1	127	.	.	70	.	.	113	Diaph ctr 10uM=.;Diaph ctr 30uM=.
CC[C@H](C)/C=C(C)/C=C/C1=CC2=C(Cl)C(=O)[C@@](C)(OC(C)=O)C(=O)C2=CO1	.	/	63	/	/	.	/
COc1ccc(-c2cc(C(F)(F)F)n3nc(C(=O)N4CCC5(CC4)OCCO5)cc3n2)cc1OC	.	.	.	.	.	/	/
CCN(CC)c1ccc(N=Cc2c(O)n(Cc3ccco3)c(=O)[nH]c2=O)cc1	.	/	.	/	/	/	/
CCOC(=O)c1c(-n2c(C)cc(/C=C3\C(=O)NC(=O)N(C)C3=O)c2C)sc2c1CCCC2	.	.	51	.	.	.	/
O=C1NC(=S)N(c2ccc(F)cc2)C(=O)/C1=C\c1ccoc1	.	.	51	.	.	.	/
COC(=O)C1=C(C(=O)OC)SC2(S1)C(C(=O)OC)=C(C(=O)OC)Sc1c2ssc1=O	86	/	.	/	/	-89	60	Diaph ctr 10uM=.;Diaph ctr 30uM=.
CC1CCCCN1Cc1c[nH]c2ccccc12 (centres undefined)	.	/	.	/	/	/	/
CN1CC[C@@]2(C)c3cc(O)ccc3N(C)[C@@H]12	83	/	.	/	/	.	104	Diaph ctr 10uM=74;Diaph ctr 30uM=.
COC(=O)C1CN(C#N)N(c2ccc(Cl)cc2)C12c1ccccc1-c1ccccc12 (centres undefined)	.	.	87	.	.	.	/
O=C1NC(=O)N(c2ccc3c(c2)OCO3)C(=O)/C1=C/c1cccs1	67	.	.	.	.	/	.
COc1ccc2c(c1)C(NC(C)=O)CCc1cc(OC)c(OC)c(OC)c1-2 (centres undefined)	.	/	.	/	/	/	/
COC(=O)C12CCc3c(ccc4cc(OC)ccc34)C1=CC(=O)C2 (centres undefined)	71	/	.	/	/	/	.
CC1(C)C(C(=O)N2CCN(c3ccc(Cl)cc3)CC2)C1(C)C	.	/	.	/	/	/	/
NC(=O)c1ccc(N=Cc2c(O)n(Cc3ccco3)c(=O)[nH]c2=O)cc1	.	/	36	/	/	.	/
CCOC(=O)C(O)(c1ccc(N(C)C(=O)c2ccc(Cl)c(Cl)c2)cc1)C(F)(F)F (centres undefined)	.	.	.	.	.	/	/
O=C(c1cc(-c2ccc(Cl)cc2)n(-c2ccc(Cl)cc2Cl)n1)N1CCOCC1	82	.	.	.	.	/	.
O=C(O)CC1OCC=C2CN3CCC45C6=CC(=O)C(=O)C([N+](=O)[O-])=C6NC4C1C2CC35 (centres undefined)	107	/	43	/	/	.	105	Diaph ctr 10uM=91;Diaph ctr 30uM=97
SMILES	PfG6PD inh	Diaph act CS	HKDC1 inh	Diaphorase inh	G6PDH CS	HKDC1 act conf	PfG6PD confirm	others
Cc1nc2c(=O)n(C)c(=O)nc-2n(C)n1	120	.	.	.	68	/	109	Diaph ctr 10uM=98;Diaph ctr 30uM=102
CNC(C)(C)Cc1ccccc1	.	/	.	/	/	/	/
CC1CCN(C(CC(=O)c2ccccc2)C(=O)c2ccccc2)CC1 (centres undefined)	94	/	.	/	/	/	.
Cc1cc(N2CCCC2)ccc1C=C(C#N)C#N	.	.	.	.	.	/	/
NC1CCc2cc(O)c(O)cc2C1 (centres undefined)	69	/	.	/	/	/	76	Diaph ctr 10uM=.;Diaph ctr 30uM=.
CNC(C(=O)c1ccccc1)C(OC)c1ccc(C)cc1 (centres undefined)	.	.	.	.	.	/	/
Cc1cc(OCC(=O)N2CCC(C(=O)O)(c3ccccc3)CC2)c2c(C)c(C)c(=O)oc2c1	.	/	.	/	/	/	/
CNC(=O)Oc1ccc(-c2cn3cc(C)ccc3n2)cc1	62	.	.	.	.	/	.
COc1cc(O)c(C(=O)O)c(-c2cc(O)c(O)cc2C)c1	105	/	.	/	/	/	107	Diaph ctr 10uM=.;Diaph ctr 30uM=.
CCOC(=O)C(O)(c1ccc(NC(=O)c2ccc(Cl)c(Cl)c2)cc1)C(F)(F)F (centres undefined)	62	/	.	/	/	/	.
O=C1CC=C2C3CC4N(CCC45c4ccccc4N1C25)CC3=CCO (centres undefined)	.	/	.	/	/	/	/
Nc1ccc2c3c(cccc13)-c1ccccc1-2	79	/	.	/	/	/	82	Diaph ctr 10uM=.;Diaph ctr 30uM=.
Oc1c(Cl)cccc1Cc1cc(Cl)cc(Cl)c1O	.	/	.	/	/	/	/
CCC(COC(=O)NC)NC(=O)Oc1cccc(C)c1 (centres undefined)	.	.	.	.	.	/	/
O=C(c1cc([N+](=O)[O-])ccc1N1CCNCC1)N1CCOCC1	.	.	.	.	.	/	/
Cc1ccc(N2C(=O)NC(=O)/C(=C\c3cc(C)n(-c4ccc(C(=O)O)cc4)c3C)C2=O)cc1	.	/	.	/	/	/	/
CNC(=O)Oc1ccccc1C1CCCCC1	.	/	.	/	/	/	/
N#CC(C#N)=Cc1ccc(C=C(C#N)C#N)cc1	.	/	38	/	/	.	/
CCOc1cc2c(cc1OCC)-n1cccc1C(c1ccccc1O)NC2 (centres undefined)	.	/	.	/	/	/	/
COC(=O)c1c2[n+](cc3cc(OC)c(OC)cc13)CCc1cc(OC)c(OC)cc1-2	.	/	.	/	/	/	/
